The values below come from PMC7869845 (ACS catalysis, 2020).

Assay [1] concerns TamI S397A, T398A, V185A, P43A/V44A variants. It is filed as biochemical, Streptomyces sp. 307-9. Particulars: end-point assay, TirC to TirE conversion.
Assay [2] has as its system TamI F92A. The assay can be described thus: End-point assay, TamI F92A. It is filed as biochemical, Streptomyces sp. 307-9. Summed up: (§1)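 Site-directed mutants expressed in E. coli BL21(DE3). Reactions in phosphate buffer (50 mM NaH2PO4, pH 7.4, EDTA, dithioerythritol, 10% glycerol) held 500 μM tirandamycin substrate, 2 μM TamI, spinach ferredoxin, 2 μM ferredoxin-NADP+ reductase, and G6P/G6PDH NADPH regeneration. Incubated 3 h at 30 °C, extracted with CHCl3, then C18 reverse-phase HPLC with UV at 354 nm. Run in triplicate.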

Assay [3] relates to TamI L399A/I400A. Nature of the assay: End-point assay, TamI L399A/I400A. It is filed as biochemical, Streptomyces sp. 307-9. In a few lines: as §1
Assay [4] concerns TamI F92A. The assay can be described thus: Spectrophotometric substrate binding assay, TamI F92A. Further details: species or system Streptomyces sp. 307-9. Summed up:
(§2)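 Active P450 was quantified by CO-difference spectra (ε450-490 = 91 mM−1cm−1). Enzyme at 1 μM final in storage buffer was titrated aerobically at room temperature with tirandamycin C from DMSO stocks until saturated. Difference spectra were recorded at 365–429 nm, and peak-minus-trough ΔA was plotted against concentration. Kd came from quadratic tight-binding or hyperbolic fits, averaged over triplicate titrations.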

The test system of assay [5] is TamI L399A/I400A. Nature of the assay: Spectrophotometric substrate binding assay, TamI L399A/I400A. Further details: species or system Streptomyces sp. 307-9. In a few lines: as §2
The test system of another assay is TamI L101V/H102S. Nature of the assay: End-point assay, TamI L101V/H102S. The assay is classed as biochemical, Streptomyces sp. 307-9. Particulars: no change in product profile. In a few lines:
as §1

For assay [6], the system named is TamI double mutant (alanine substitutions at Leu295 and Thr299). The assay can be described thus: End-point assay, TamI Leu295/Thr299 alanine double mutant. It is filed as biochemical, Streptomyces sp. 307-9. Summed up: as §1
In assay [7] the test system is TamI-RhFRED fusion protein. To be noted: first oxidation of 1, second oxidation of 3, final oxidation of 4; cited from earlier work.

One may read the kcat as the maximal rate divided by the concentration of active sites.

Regarding `CC1=CC[C@H]2O[C@]1(C)O[C@H]([C@H](C)/C=C(C)/C=C/C(O)=C1/C(=O)CNC1=O)[C@H]2C` [compound 1, tirandamycin C], the “product profile or abundance compared to wild type TamI” value in assay [1] is reported as “no evident changes in product profile or abundance”. Also, the catalytic activity result is on record as “complete loss of catalytic activity” in the assay on TamI F92A [2] and “significantly reduced activity” in the assay on TamI L399A/I400A [3]. For the same molecule, the “spectral shift on substrate addition” value with TamI F92A [4] and with TamI L399A/I400A [5] was “no shift” in each case. In addition, the “TirC to TirE conversion” value in the assay on TamI L101V/H102S is listed as “significant decrease”. Besides, the “ability to convert substrate to 2” value in assay [6] was “wild type activity”. Moreover, the catalytic constant (kcat) in assay [7] is 0.675 s⁻¹.

Take `CC(/C=C/C(O)=C1/C(=O)CNC1=O)=C\[C@@H](C)[C@H]1O[C@@]2(C)O[C@H](C(=O)[C@H]3O[C@]32C)[C@@H]1C` [compound 4, tirandamycin A]: the kcat in assay [7] is 0.00183 s⁻¹.

With `CC1=CC(=O)[C@H]2O[C@]1(C)O[C@H]([C@H](C)/C=C(C)/C=C/C(O)=C1/C(=O)CNC1=O)[C@H]2C` [compound 3, tirandamycin D], the kcat in assay [7] was 1.4 s⁻¹.
